Assay results: ChEMBL document CHEMBL2321720, “Development of triarylsulfonamides as novel anti-inflammatory agents” (Bioorg Med Chem Lett, 2013)
Converted amounts (≈) assume the structure as drawn.

Assays:
[1] = Thermodynamic aqueous solubility of the compound in fasted state simulated intestinal fluid after 24 hrs by HPLC analysis; assay type: physicochemical; settings: read-out: Therm_solubility
How it was run: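 Solubility in FaSSIF. The sample was filtered and concentration measured by HPLC/UV.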

[2] = Apparent permeability from apical to basolateral side of human Caco2 cells; assay type: ADME, cell-based; settings: Caco-2
[3] = Apparent permeability from basolateral to apical side of human Caco2 cells; assay type: ADME, cell-based; settings: Caco-2
[4] = Cmax in rat at […], po; assay type: ADME, organism-based; parameters: dose 2.5 mg/kg, route oral; settings: in vivo
[5] = Tmax in rat at […], po; assay type: ADME, organism-based; parameters: dose 2.5 mg/kg, route oral; settings: in vivo
[6] = AUC in rat at […], po; assay type: ADME, organism-based; parameters: dose 2.5 mg/kg, route oral; settings: plasma
[7] = Oral bioavailability in rat at […]; assay type: ADME, organism-based; settings: in vivo

O=S(=O)(Nc1cc(CO)ccc1O)c1ccc(-c2ccc(Br)cc2)cc1
solubility thermodynamic at 24 h [1]: 12 µg/mL (≈ 27.6 µM)

O=S(=O)(Nc1cccc(CO)c1)c1ccc(-c2ccccc2)cc1
solubility thermodynamic at 24 h [1]: 11 µg/mL (≈ 32.4 µM)

O=S(=O)(Nc1cccc(CO)c1)c1ccc(-c2ccc(Br)cc2)cc1
solubility thermodynamic at 24 h [1]: 22 µg/mL (≈ 52.6 µM)

Cc1c(CO)cccc1NS(=O)(=O)c1ccc(-c2ccc(Br)cc2)cc1
solubility thermodynamic at 24 h [1]: 12 µg/mL (≈ 27.8 µM)

O=S(=O)(Nc1cccc(CO)c1)c1ccc(-c2ccc(Cl)cc2Cl)cc1
solubility thermodynamic at 24 h [1]: 40 µg/mL (≈ 98 µM)
Papp A→B [2]: 1.5 ×10⁻⁶ cm/s
Papp B→A [3]: 5.5 ×10⁻⁶ cm/s
Cmax [4]: 30 ng/mL
Tmax [5]: 50 min
AUC [6]: 110 ng·h/mL
bioavailability [7]: 8%

O=S(=O)(Nc1ccc(-c2ccc(Cl)cc2Cl)cc1)c1cccc(CO)c1
solubility thermodynamic at 24 h [1]: 40 µg/mL (≈ 98 µM)

O=S(=O)(Nc1cc(CO)ccc1Cl)c1ccc(-c2ccc(Br)cc2)cc1
solubility thermodynamic at 24 h [1]: 11 µg/mL (≈ 24.3 µM)

O=S(=O)(Nc1cccc(CO)c1)c1ccc(-c2ccc(F)cc2)cc1Cl
solubility thermodynamic at 24 h [1]: 25 µg/mL (≈ 63.8 µM)

O=S(=O)(Nc1cccc(CO)c1O)c1ccc(-c2ccc(Br)cc2)cc1
solubility thermodynamic at 24 h [1]: 19 µg/mL (≈ 43.7 µM)

O=S(=O)(Nc1cccc(CO)c1)c1ccc(-c2ccc(F)cc2F)cc1
solubility thermodynamic at 24 h [1]: 50 µg/mL (≈ 133 µM)

Cc1ccc(CO)cc1NS(=O)(=O)c1ccc(-c2ccc(Br)cc2)cc1
solubility thermodynamic at 24 h [1]: 47 µg/mL (≈ 109 µM)

O=S(=O)(Nc1cccc(CO)c1)c1ccc(-c2ccc(Cl)cc2F)cc1
solubility thermodynamic at 24 h [1]: 73 µg/mL (≈ 186 µM)

Cc1c(CO)cccc1NS(=O)(=O)c1ccc(-c2ccc(F)cc2)cc1
solubility thermodynamic at 24 h [1]: 24 µg/mL (≈ 64.6 µM)

O=S(=O)(Nc1cccc(CO)c1Cl)c1ccc(-c2ccc(Br)cc2)cc1
solubility thermodynamic at 24 h [1]: 14 µg/mL (≈ 30.9 µM)

O=S(=O)(Nc1cc(CO)ccc1O)c1ccc(-c2ccc(F)cc2F)cc1
solubility thermodynamic at 24 h [1]: 12 µg/mL (≈ 30.7 µM)

O=S(=O)(Nc1cccc(CO)c1)c1ccc(-c2ccccc2F)cc1
solubility thermodynamic at 24 h [1]: 57 µg/mL (≈ 159 µM)

O=S(=O)(Nc1ccc(O)c(CO)c1)c1ccc(-c2ccc(Br)cc2)cc1
solubility thermodynamic at 24 h [1]: 4 µg/mL (≈ 9.21 µM)

Cc1ccc(-c2ccc(S(=O)(=O)Nc3cccc(CO)c3)cc2)cc1
solubility thermodynamic at 24 h [1]: 21 µg/mL (≈ 59.4 µM)

O=S(=O)(Nc1ccc(CO)c(CO)c1)c1ccc(-c2ccc(F)cc2F)cc1
solubility thermodynamic at 24 h [1]: 32 µg/mL (≈ 78.9 µM)

Cc1c(CO)cccc1NS(=O)(=O)c1ccc(-c2ccc(F)cc2F)cc1
solubility thermodynamic at 24 h [1]: 43 µg/mL (≈ 110 µM)
